# Source: ChEMBL document CHEMBL4825680, “Structure-based discovery of potent and selective small-molecule inhibitors targeting signal transducer and activator of transcription 3 (STAT3)” (Eur J Med Chem, 2021)
# Experiments:
# MGC-803 = assay: Antiproliferative activity against human MGC-803 cells; type: functional, cell-based
# MDA-MB-231 = assay: Antiproliferative activity against human MDA-MB-231 cells; type: functional, cell-based
# [1] = Toxicity in NOD/SCID mouse xenografted with patient-derived breast cancer cells assessed as change in body weight at 5 to 15 mg/kg, ip administered once daily for 20 days; conditions: in vivo, 480 h
# A549 = assay: Antiproliferative activity against human A549 cells; type: functional, cell-based
# [2] = Metabolic stability in human liver microsomes assessed as clearance at 0.1 uM preincubated for 10 mins followed by NADPH addition and measured upto 60 mins by LC-MS/MS analysis; type: ADME, Microsome; conditions: 1 h, time <=70 min
# In short: (§1)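 Microsomes at 0.33 mg/mL in 0.1 M Tris pH 7.4 with 5 mM MgCl2; compound final 0.1 μM (0.01% DMSO, 0.005% BSA). Preincubated 10 min at 37 °C, then started with 1 mM NADPH. Sampled at 0, 7, 17, 30 and 60 min and quenched with cold methanol. Centrifuged, then analysed by LC-MS/MS.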
# [3] = Metabolic stability in human liver microsomes assessed as half life at 0.1 uM preincubated for 10 mins followed by NADPH addition and measured upto 60 mins by LC-MS/MS analysis; type: ADME, Microsome; conditions: time <=70 min; in short: as §1
Structure (SMILES),IC50 (MGC-803),IC50 (MDA-MB-231),Activity [1],IC50 (A549),CLH [2],half-life at 0.1 µM [3]
O=C(Nc1nnc(-c2ccco2)o1)c1cc(-c2ccccc2)nc2ccccc12,7430 nM,18200 nM,Non-Toxic,11600 nM,,
COc1ccn2c(CC(=O)Nc3ccc4c(c3)S(=O)(=O)C=C4)c(-c3ccccc3)nc2c1,1000 nM,1200 nM,,600 nM,208.4 mL/min/g,10.1 min
COc1ccn2c(C(=O)Nc3ccc(C4CCCCC4)cc3)c(-c3ccccc3)nc2c1,> 100000 nM,> 100000 nM,,> 100000 nM,,
COc1ccc2c(C(=O)Nc3ccc(-c4ccccc4)cc3)cc(-c3ccccc3)nc2c1,2600 nM,5300 nM,,3000 nM,,
COc1ccn2c(CC(=O)Nc3ccc4c(c3)S(=O)(=O)C=C4)c(-c3ccc(C(F)(F)F)cc3)nc2c1,400 nM,700 nM,,400 nM,478 mL/min/g,4.4 min
O=C(Cc1c(-c2ccccc2)nc2cc(Br)ccn12)Nc1ccc2c(c1)S(=O)(=O)C=C2,900 nM,900 nM,,800 nM,,
CS(=O)(=O)c1ccc(-c2nc3ccccn3c2CC(=O)Nc2ccc3c(c2)S(=O)(=O)C=C3)cc1,6900 nM,6400 nM,,7500 nM,,
COc1ccc2c(C(=O)Nc3ccc(C(C)C)cc3)cc(-c3ccccc3)nc2c1,> 100000 nM,> 100000 nM,,> 100000 nM,,
COc1ccn2c(CC(=O)Nc3ccc(C4CCCCC4)cc3)c(-c3ccccc3)nc2c1,4700 nM,5400 nM,,5600 nM,,
COc1ccc2c(C(=O)Nc3ccc(-c4ccc(C(C)C)cc4)cc3)cc(-c3ccccc3)nc2c1,> 100000 nM,> 100000 nM,,> 100000 nM,,
COc1ccn2c(CC(=O)Nc3ccc(-c4ccccc4)cc3)c(-c3ccccc3)nc2c1,3500 nM,10500 nM,,3200 nM,,
Cc1ccc2nc(-c3ccc(C#N)cc3)c(CC(=O)Nc3ccc4c(c3)S(=O)(=O)C=C4)n2c1,2400 nM,2000 nM,,2500 nM,,
CCCCc1ccc(NC(=O)c2cc(-c3ccccc3)nc3cc(OC)ccc23)cc1,39600 nM,> 100000 nM,,40900 nM,,
COc1ccc2c(C(=O)NCc3ccc(C4CCCCC4)cc3)cc(-c3ccccc3)nc2c1,> 100000 nM,> 100000 nM,,> 100000 nM,,
COc1ccn2c(CC(=O)Nc3ccc4c(c3)S(=O)(=O)C=C4)c(-c3ccc(S(C)(=O)=O)cc3)nc2c1,6400 nM,5800 nM,,5800 nM,,
COc1ccn2c(CC(=O)Nc3ccc4c(c3)S(=O)(=O)C=C4)c(-c3cccs3)nc2c1,1300 nM,1400 nM,,1100 nM,,
COc1ccc(-c2ccn3c(CC(=O)Nc4ccc5c(c4)S(=O)(=O)C=C5)c(-c4ccccc4)nc3c2)cc1,500 nM,1000 nM,,700 nM,,
Cn1cc(-c2ccn3c(CC(=O)Nc4ccc5c(c4)S(=O)(=O)C=C5)c(-c4ccccc4)nc3c2)cn1,700 nM,1400 nM,,800 nM,,
O=C(Cc1c(-c2ccccc2)nc2cc(Cl)ccn12)Nc1ccc2c(c1)S(=O)(=O)C=C2,1300 nM,1100 nM,,700 nM,,
COc1ccc2nc(-c3ccccc3)c(CC(=O)Nc3ccc4c(c3)S(=O)(=O)C=C4)n2c1,1700 nM,2100 nM,,1200 nM,,
COc1ccc(-c2ccc(NC(=O)c3cc(-c4ccccc4)nc4cc(OC)ccc34)cc2)cc1,5800 nM,21000 nM,,4900 nM,,
CCOC(=O)COc1ccc2c(C(=O)NCc3ccc(C4CCCCC4)cc3)cc(-c3ccccc3)nc2c1,> 100000 nM,> 100000 nM,,> 100000 nM,,
O=C(Cc1cnc2ccccn12)Nc1ccc2c(c1)S(=O)(=O)C=C2,22500 nM,20200 nM,,23400 nM,,
COc1ccc2c(C(=O)Nc3ccc(-c4cccnc4)cc3)cc(-c3ccccc3)nc2c1,64800 nM,> 100000 nM,,> 100000 nM,,
Cc1ccc(-c2nc3ccc(C)cn3c2CC(=O)Nc2ccc3c(c2)S(=O)(=O)C=C3)cc1,1800 nM,2100 nM,,900 nM,,
O=C(Cc1c(-c2ccccc2)nc2cc(-c3ccccc3)ccn12)Nc1ccc2c(c1)S(=O)(=O)C=C2,1700 nM,2400 nM,,1100 nM,,
COc1ccc2c(C(=O)Nc3ccc(F)cc3)cc(-c3ccccc3)nc2c1,> 100000 nM,> 100000 nM,,> 100000 nM,,
COc1ccn2c(CC(=O)Nc3ccc4c(c3)S(=O)(=O)C=C4)c(-c3ccc([N+](=O)[O-])cc3)nc2c1,2600 nM,4400 nM,,1700 nM,,
